Results from ChEMBL document CHEMBL4359840, “Computationally Driven Structure Optimization, Synthesis, and Biological Evaluation of Imidazole-Based Proprotein Convertase Subtilisin/Kexin 9 (PCSK9) Inhibitors” (J Med Chem, 2019).
The source made the active and inactive calls. The calls are words filed in the database; no cut-off is given here.

Legend:
[1] = biological target: T1, PCSK9/LDLR (Homo sapiens, UniProt Q8NBP7); test: Inhibition of PCSK9 (unknown origin) interaction with LDLR expressed in human HepG2 cells assessed as increase in LDL uptake level measured after 24 hrs by LDL-Dylight 550 dye based fluorescence assay; type: cell-based
Target sequence in this assay (Q8NBP7 31-152 limits assumed): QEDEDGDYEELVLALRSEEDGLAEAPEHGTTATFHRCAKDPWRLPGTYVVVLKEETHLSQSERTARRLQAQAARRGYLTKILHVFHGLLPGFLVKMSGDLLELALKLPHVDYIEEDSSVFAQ
Target sequence in this assay (Q8NBP7 153-692 limits assumed): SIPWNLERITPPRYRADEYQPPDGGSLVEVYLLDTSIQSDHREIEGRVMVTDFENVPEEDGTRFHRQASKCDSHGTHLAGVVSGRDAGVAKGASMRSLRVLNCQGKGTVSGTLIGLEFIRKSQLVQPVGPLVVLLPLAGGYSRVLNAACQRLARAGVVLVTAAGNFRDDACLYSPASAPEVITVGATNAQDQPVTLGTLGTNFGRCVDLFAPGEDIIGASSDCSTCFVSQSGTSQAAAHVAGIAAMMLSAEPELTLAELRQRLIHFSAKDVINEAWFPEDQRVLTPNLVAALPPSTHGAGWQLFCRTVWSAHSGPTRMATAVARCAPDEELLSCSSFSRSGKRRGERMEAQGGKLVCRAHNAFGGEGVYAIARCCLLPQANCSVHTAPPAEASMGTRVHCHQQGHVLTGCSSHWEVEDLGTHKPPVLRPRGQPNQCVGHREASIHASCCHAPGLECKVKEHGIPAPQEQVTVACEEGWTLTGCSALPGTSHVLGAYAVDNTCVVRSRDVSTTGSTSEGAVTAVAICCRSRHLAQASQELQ
Target sequence in this assay (P01130 22-860 partner limits assumed): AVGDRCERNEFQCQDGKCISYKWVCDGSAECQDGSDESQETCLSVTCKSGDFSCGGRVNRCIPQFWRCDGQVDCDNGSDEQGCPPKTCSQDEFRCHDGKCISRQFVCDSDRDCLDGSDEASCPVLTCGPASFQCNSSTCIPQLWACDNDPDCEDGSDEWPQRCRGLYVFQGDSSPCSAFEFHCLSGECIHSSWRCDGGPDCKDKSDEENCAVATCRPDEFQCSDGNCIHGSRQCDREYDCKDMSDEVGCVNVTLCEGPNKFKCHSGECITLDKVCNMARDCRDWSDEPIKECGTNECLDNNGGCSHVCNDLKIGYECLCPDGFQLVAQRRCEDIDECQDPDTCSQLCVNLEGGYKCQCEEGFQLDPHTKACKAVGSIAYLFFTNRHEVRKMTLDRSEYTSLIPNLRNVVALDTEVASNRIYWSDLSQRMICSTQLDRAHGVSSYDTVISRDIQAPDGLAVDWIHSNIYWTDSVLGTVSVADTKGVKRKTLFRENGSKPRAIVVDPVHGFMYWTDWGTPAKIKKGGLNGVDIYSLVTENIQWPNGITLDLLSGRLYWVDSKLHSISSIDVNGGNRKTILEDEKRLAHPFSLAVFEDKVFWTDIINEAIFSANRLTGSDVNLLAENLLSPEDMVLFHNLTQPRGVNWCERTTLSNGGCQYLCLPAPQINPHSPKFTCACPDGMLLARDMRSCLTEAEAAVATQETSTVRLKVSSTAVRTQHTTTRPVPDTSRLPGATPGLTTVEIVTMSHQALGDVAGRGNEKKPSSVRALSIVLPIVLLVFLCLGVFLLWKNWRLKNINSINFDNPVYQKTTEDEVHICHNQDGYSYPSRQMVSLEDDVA

[2] = biological target: T2, PCSK9/LDLR (Homo sapiens) (UniProt Q8NBP7+P01130); test: Inhibition of PCSK9 (unknown origin) interaction with LDLR expressed in human HepG2 cells assessed as LDL uptake level at 1 uM measured after 2 hrs by LDL-Dylight 550 dye based fluorescence assay (reference value: 34.8 to 67%); type: cell-based; design: scale not given: the % may be the effect or the level left
[3] = biological target: T2, PCSK9/LDLR (Homo sapiens); test: Inhibition of PCSK9 (unknown origin) interaction with LDLR expressed in human HepG2 cells assessed as LDLR level on cell membrane at 1 uM measured after 2 hrs by in-cell Western analysis (reference value: 30.5 to 47.2%); type: cell-based; design: scale not given: the % may be the effect or the level left
[4] = biological target: T1, PCSK9/LDLR; test: (§1) Inhibition of recombinant His-tagged PCSK9 (unknown origin) binding to recombinant […] AB domain (unknown origin) measured after 2 hrs by ELISA; type: protein assay
Method in brief: (§2)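 Commercial kit: compound added with His-tagged PCSK9 to wells coated with recombinant LDLR-AB domain. Bound His-PCSK9 quantified by absorbance at 450 nm. Mean ± s.d. of three independent experiments in duplicate.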

[5] = biological target: T2, PCSK9/LDLR (Homo sapiens); test: Inhibition of recombinant His-tagged PCSK9 (unknown origin) binding to recombinant […] AB domain (unknown origin) at 100 uM measured after 2 hrs by ELISA relative to control; type: protein assay; method in brief: as §2
[6] = biological target: T2, PCSK9/LDLR (Homo sapiens); test: Inhibition of PCSK9 (unknown origin) interaction with LDLR expressed in human HepG2 cells assessed as increase LDLR level on cell membrane at 10 uM measured after 2 hrs by in-cell Western analysis; type: cell-based
[7] = biological target: T2, PCSK9/LDLR (Homo sapiens); test: Inhibition of PCSK9 (unknown origin) interaction with LDLR expressed in human HepG2 cells assessed as increase in LDL uptake level at 10 uM measured after 2 hrs by LDL-Dylight 550 dye based fluorescence assay; type: cell-based
[8] = biological target: T2, PCSK9/LDLR (Homo sapiens); test: Inhibition of recombinant His-tagged PCSK9 (unknown origin) binding to recombinant […] AB domain (unknown origin) at 10 uM measured after 2 hrs by ELISA; type: protein assay; method in brief: as §2
[9] = biological target: T2, PCSK9/LDLR (Homo sapiens); test: as §1; type: protein assay; method in brief: as §2
[10] = biological target: T2, PCSK9/LDLR (Homo sapiens); test: Inhibition of PCSK9 (unknown origin) interaction with LDLR expressed in human HepG2 cells assessed as LDL uptake level at 0.1 uM measured after 2 hrs by LDL-Dylight 550 dye based fluorescence assay (reference value: 34.8 to 67%); type: cell-based; design: scale not given: the % may be the effect or the level left
[11] = tested on: HepG2; test: Cytotoxicity against human HepG2 cells assessed as reduction in cell viability at 0.1 to 10 uM measured after 48 hrs by MTT assay; type: cell-based; details: hepg2, 48 h
[12] = biological target: T2, PCSK9/LDLR (Homo sapiens); test: Inhibition of PCSK9 (unknown origin) interaction with LDLR expressed in human HepG2 cells assessed as LDLR level on cell membrane at 0.1 uM measured after 2 hrs by in-cell Western analysis (reference value: 30.5 to 47.2%); type: cell-based; design: scale not given: the % may be the effect or the level left
[13] = biological target: T2, PCSK9/LDLR (Homo sapiens); test: Inhibition of PCSK9 (unknown origin) interaction with LDLR expressed in human HepG2 cells assessed as LDLR level on cell membrane at 10 uM measured after 2 hrs by in-cell Western analysis (reference value: 30.5 to 47.2%); type: cell-based; design: scale not given: the % may be the effect or the level left
[14] = biological target: T2, PCSK9/LDLR (Homo sapiens); test: Inhibition of PCSK9 (unknown origin) interaction with LDLR expressed in human HepG2 cells assessed as LDL uptake level at 10 uM measured after 2 hrs by LDL-Dylight 550 dye based fluorescence assay (reference value: 34.8 to 67%); type: cell-based; design: scale not given: the % may be the effect or the level left
[15] = biological target: T2, PCSK9/LDLR (Homo sapiens); test: Inhibition of PCSK9 (unknown origin) interaction with LDLR expressed in human HepG2 cells assessed as increase LDLR level on cell membrane measured after 2 hrs by in-cell Western analysis; type: cell-based

T2 sequence (P01130 22-860 partner limits assumed): as above
T2 sequence (Q8NBP7 31-152 limits assumed): as the sequence (Q8NBP7 31-152 limits assumed) above
T2 sequence (Q8NBP7 153-692 limits assumed): as the sequence (Q8NBP7 153-692 limits assumed) above

Cn1cncc1-c1ncc(-c2ncc(-c3ncc(-c4ccccc4)n3C)n2C)n1C
EC50 [1]: 6 µM

H-LILPKHSDAD-OH
Activity [2]: < 104% | Activity [3]: < 93.9% | IC50 [4]: 1.6 µM

COc1ccc(-c2cnc(-c3cncn3Cc3ccccc3)n2C)cc1
inhibition [5]: 18.2% | inhibition [6]: inactive | inhibition [7]: inactive | inhibition [8]: inactive

CC(C)C[C@H](C(=O)N1CCN([C@@H](CC(N)=O)C(=O)N[C@@H](CCCNC(=N)N)C(=O)N[C@H]2CCOC2=O)CC1)N1C(=O)N[C@@H](CC(=O)O)C1=O
IC50 [4]: 20 to 40 µM

CNCCCCCn1cncc1-c1ncc(-c2ncc(-c3ccc(OC)cc3)n2C)n1CCc1ccccc1
inhibition [9]: Dose-dependent effect | IC50 [4]: 3.06 µM

CNCCCCCn1cncc1-c1ncc(-c2ncc(-c3ccc(OC)cc3)n2C)n1Cc1ccccc1
Activity [2]: < 104% | Activity [10]: 63.6% | Activity [11]: Non-Toxic | Activity [12]: < 77.7% | Activity [13]: < 102% | Activity [14]: 101% | inhibition [15]: Dose-dependent effect | Activity [3]: < 101% | inhibition [9]: Dose-dependent effect | IC50 [4]: 1.38 µM
